4 compounds from ChEMBL document CHEMBL3272314, “Sturcture-activity relationship of daunorubicin and its peptide derivatives” (J Med Chem, 1976) can be followed below.

Activity calls are given as the source filed them. No cut-off for these calls is given here.

For data set [1], the target named is Bacterial DNA-directed RNA polymerase (Bacteria) (UniProt P0A8V2+P0A7Z4+P0A8T7+P0A800). The data set is described as follows: Inhibition of Escherichia coli DNA-dependent RNA polymerase assessed as [3H]UMP incorporation into RNA using calf thymus DNA at 0.12 mM by liquid scintillation counting. Format: protein-complex assay. The procedure, abridged:
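E. coli RNA polymerase purified through a high-salt glycerol gradient step, 87 units/ml. Mix: 56 mM Tris-HCl pH 7.8, 1.6 mM MnCl2, 150 mM KCl, 1.6 mM β-mercaptoethanol, 0.6 mM each GTP/ATP/CTP, 0.15 mM [5-3H]-UTP, 0.12 mM P/l calf thymus DNA, drug at 0.12 mM. Started with enzyme at 37°C and sampled over time. TCA-insoluble RNA collected on filters and scintillation counted.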

A further data set deals with P388. Kind of data set: Antitumor activity against mouse P388 cells allografted in mouse assessed as tumor growth inhibition at 0.25 to 10 mg/kg. Format: functional, organism-based. The method, boiled down: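 Screened by the NCI Drug Research and Development Branch against P388 lymphocytic leukemia in mice. Dosing was daily at 0.25-10.0 mg/kg, given by peritoneal injection in water.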

The nature of data set [2]: Dissociation constant, pKa of the compound. Format: physicochemical.
Data set [3] in a line: Retardation factor of the compound in 10% methanol-chloroform by TLC. Format: physicochemical.
The subject of data set [4] is Salmonidae. The data set is described as follows: Binding affinity to salmon sperm DNA assessed as first order dissociation rate at pH 6.2 by stop-flow technique in presence of 5 mM Na+ ionic strength. The method, boiled down:
(§1)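 Salmon sperm DNA–drug complex preformed without SDS at 6 μM drug and 0.36 mM DNA P/l. Dissociation was started by mixing with 0.2% SDS and followed at 480 nm by stop-flow at 15°C. Buffers were 10 mM MES at pH 6.2 and 1 mM PIPES at pH 7.8, with Na+ set by NaCl. First-order k (sec⁻¹) was taken from rate plots over ≥2.5 half-lives.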

Data set [5] concerns Salmonidae. Kind of data set: Binding affinity to salmon sperm DNA assessed as first order dissociation rate at pH 6.2 by stop-flow technique in presence of 21 mM Na+ ionic strength. The method, boiled down: as §1
Data set [6] deals with Salmonidae. The data set is described as follows: Binding affinity to salmon sperm DNA assessed as first order dissociation rate at pH 7.8 by stop-flow technique in presence of 21 mM Na+ ionic strength. The procedure, abridged:
as §1

Data set [7] has as its system Salmonidae. Kind of data set: Binding affinity to salmon sperm DNA assessed as first order dissociation rate at pH 7.8 by stop-flow technique in presence of 1 mM Na+ ionic strength. The method, boiled down: as §1
Data set [8] concerns Salmonidae. Kind of data set: Binding affinity to salmon sperm DNA assessed as first order dissociation rate at pH 7.8 by stop-flow technique in presence of 201 mM Na+ ionic strength. The method, boiled down:
as §1

Data set [9] in a line: Dissociation constant, pKa of the compound in 20% EtOH/H2O. Format: physicochemical.
Data set [10] is described as follows: Solubility of the compound in H2O at pH >7. Type of data set: physicochemical.

Bacterial DNA-directed RNA polymerase (Bacteria), sequence (P0A7Z4 whole entry partner): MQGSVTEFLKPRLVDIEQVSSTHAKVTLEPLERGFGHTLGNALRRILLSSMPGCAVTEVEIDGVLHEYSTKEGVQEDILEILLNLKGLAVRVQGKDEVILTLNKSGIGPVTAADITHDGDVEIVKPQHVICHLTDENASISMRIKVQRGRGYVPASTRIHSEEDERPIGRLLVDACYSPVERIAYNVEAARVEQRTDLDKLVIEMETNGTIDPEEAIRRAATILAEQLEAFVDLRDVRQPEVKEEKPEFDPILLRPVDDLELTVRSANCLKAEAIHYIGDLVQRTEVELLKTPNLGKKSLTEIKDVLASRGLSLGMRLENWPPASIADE
Bacterial DNA-directed RNA polymerase (Bacteria), sequence (P0A800 2-91 partner limits assumed): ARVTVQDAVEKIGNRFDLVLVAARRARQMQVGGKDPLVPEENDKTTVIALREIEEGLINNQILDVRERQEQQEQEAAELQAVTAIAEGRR
Bacterial DNA-directed RNA polymerase (Bacteria), sequence (P0A8T7 whole entry partner): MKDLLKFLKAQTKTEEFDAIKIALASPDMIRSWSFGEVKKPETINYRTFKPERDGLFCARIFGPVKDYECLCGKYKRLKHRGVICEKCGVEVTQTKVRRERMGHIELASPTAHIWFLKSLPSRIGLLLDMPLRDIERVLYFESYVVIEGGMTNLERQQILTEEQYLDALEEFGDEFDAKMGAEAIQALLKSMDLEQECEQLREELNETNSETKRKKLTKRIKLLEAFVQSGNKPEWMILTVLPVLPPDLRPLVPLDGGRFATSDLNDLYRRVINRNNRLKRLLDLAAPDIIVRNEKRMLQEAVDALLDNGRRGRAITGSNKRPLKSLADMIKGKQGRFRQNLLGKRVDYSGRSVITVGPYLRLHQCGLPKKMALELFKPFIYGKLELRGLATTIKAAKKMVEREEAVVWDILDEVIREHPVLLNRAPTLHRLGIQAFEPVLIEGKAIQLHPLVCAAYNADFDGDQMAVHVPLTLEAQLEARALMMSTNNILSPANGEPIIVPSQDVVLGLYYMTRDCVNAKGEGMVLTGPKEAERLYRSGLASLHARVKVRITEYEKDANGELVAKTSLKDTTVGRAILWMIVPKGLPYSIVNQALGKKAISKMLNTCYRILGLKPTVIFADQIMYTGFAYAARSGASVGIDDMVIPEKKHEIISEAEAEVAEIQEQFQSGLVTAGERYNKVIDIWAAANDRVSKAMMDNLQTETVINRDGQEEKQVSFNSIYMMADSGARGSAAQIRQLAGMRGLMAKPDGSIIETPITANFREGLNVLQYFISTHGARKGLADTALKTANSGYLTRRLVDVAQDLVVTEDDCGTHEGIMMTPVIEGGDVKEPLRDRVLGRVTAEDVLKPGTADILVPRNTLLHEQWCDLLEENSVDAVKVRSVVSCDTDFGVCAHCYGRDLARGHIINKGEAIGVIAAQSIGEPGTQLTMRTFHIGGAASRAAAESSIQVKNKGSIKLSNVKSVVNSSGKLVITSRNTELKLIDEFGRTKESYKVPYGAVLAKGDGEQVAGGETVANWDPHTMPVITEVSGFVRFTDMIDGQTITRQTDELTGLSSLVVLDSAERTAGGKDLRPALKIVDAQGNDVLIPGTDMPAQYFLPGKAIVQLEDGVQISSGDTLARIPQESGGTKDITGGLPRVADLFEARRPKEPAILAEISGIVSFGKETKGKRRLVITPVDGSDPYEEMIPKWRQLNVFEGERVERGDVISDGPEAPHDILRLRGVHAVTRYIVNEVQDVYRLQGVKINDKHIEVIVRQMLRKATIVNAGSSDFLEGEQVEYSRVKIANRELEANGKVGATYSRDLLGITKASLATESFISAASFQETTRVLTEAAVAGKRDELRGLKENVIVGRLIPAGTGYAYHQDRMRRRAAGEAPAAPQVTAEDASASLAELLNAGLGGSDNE
Bacterial DNA-directed RNA polymerase (Bacteria), sequence (P0A8V2 whole entry): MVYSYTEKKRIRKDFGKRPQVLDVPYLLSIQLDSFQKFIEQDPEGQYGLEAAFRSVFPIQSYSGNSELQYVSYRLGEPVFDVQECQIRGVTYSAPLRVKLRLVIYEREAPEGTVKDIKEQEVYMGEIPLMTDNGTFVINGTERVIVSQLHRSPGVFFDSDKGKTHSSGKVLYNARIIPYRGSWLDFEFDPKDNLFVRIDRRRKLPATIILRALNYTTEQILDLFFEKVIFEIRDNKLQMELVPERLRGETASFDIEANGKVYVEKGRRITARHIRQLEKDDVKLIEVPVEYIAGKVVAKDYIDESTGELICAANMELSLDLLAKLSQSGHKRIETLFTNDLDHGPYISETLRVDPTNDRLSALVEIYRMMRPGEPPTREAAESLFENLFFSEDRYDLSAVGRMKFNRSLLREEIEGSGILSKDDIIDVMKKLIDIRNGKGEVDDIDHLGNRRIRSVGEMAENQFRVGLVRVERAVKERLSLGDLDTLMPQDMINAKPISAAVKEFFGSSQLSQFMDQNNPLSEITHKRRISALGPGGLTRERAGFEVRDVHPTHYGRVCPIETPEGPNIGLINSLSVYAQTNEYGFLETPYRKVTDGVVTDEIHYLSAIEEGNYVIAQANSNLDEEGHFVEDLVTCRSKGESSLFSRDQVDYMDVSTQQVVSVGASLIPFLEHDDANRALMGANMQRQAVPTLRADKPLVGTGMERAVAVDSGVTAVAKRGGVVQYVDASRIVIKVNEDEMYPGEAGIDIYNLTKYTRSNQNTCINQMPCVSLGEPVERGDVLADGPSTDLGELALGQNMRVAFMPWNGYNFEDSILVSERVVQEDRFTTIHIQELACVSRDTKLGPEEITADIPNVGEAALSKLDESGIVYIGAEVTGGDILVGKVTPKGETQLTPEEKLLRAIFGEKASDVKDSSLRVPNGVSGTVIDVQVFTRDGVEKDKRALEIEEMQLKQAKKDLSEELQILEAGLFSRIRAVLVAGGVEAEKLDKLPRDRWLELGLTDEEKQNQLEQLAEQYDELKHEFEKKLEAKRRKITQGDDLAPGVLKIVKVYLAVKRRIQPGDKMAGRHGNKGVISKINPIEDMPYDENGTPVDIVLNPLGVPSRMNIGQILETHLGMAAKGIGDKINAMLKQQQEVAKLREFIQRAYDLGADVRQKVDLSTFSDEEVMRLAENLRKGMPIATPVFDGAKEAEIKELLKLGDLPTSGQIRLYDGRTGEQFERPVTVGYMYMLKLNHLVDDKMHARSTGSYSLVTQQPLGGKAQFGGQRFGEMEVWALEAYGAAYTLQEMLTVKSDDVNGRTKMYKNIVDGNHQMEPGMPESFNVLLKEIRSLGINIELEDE

As to `COc1cccc2c1C(=O)c1c(O)c3c(c(O)c1C2=O)C[C@@](O)(C(C)=O)C[C@@H]3O[C@H]1C[C@H](NC(=O)CNC(=O)CN(C)C)[C@H](O)[C@H](C)O1`, the inhibition result in data set [1] is “Active”. Besides, the TGI entry in the data set on P388 was “Active”. This compound also displayed a pKa in data set [2] of 7.39.
For the compound `COc1cccc2c1C(=O)c1c(O)c3c(c(O)c1C2=O)C[C@@](O)(C(C)=O)C[C@@H]3O[C@H]1C[C@H](NC(=O)CN(C)C)[C@H](O)[C@H](C)O1`, the inhibition entry in data set [1] is “Active”. Moreover, the TGI entry with P388 is “Active”. Besides, the pKa in data set [2] worked out at 7.35. For the same compound, the Rf in [3] is 0.68.
On to `COc1cccc2c1C(=O)c1c(O)c3c(c(O)c1C2=O)C[C@@](O)(C(C)=O)C[C@@H]3O[C@H]1C[C@H](N)[C@H](O)[C@H](C)O1.Cl` [DAUNORUBICIN HYDROCHLORIDE], for which, in data set [1], the inhibition entry is “Active”. Further, the K in the data set on Salmonidae [4] worked out at 0.98 s⁻¹; in the data set on Salmonidae [5], 0.98 s⁻¹; with Salmonidae [6], 1.57 s⁻¹; with Salmonidae [7], 1.37 s⁻¹; in the data set on Salmonidae [8], 2.88 s⁻¹. Also, the TGI result with P388 was “Active”. Moreover, in data set [2], the pKa turned out to be 8.99. Moreover, the Rf in data set [3] is given as 0.17.
For the compound `CCCN(CCC)CC(=O)N[C@H]1C[C@H](O[C@H]2C[C@](O)(C(C)=O)Cc3c(O)c4c(c(O)c32)C(=O)c2c(OC)cccc2C4=O)O[C@@H](C)[C@H]1O`, the pKa in data set [9] came to 7.2. The TGI result with P388 is “inactive”. Besides, the solubility entry in data set [10] was “Insoluble”.
